Calls of active or inactive are those of the source. No cut-off for these calls is given here. Peptide text beside a SMILES is read from it.
Legend:
Transcription factor Jun [1] = target: T1, Transcription factor Jun (Homo sapiens, UniProt P05412); assay: Binding affinity to wild type c-Jun homodimer by circular dichroism spectroscopy
Transcription factor Jun [2] = target: T1, Transcription factor Jun; assay: Binding affinity to c-Jun homodimer containing bipartite tetracysteine motif at 100 nM
Transcription factor Jun [3] = target: T1, Transcription factor Jun; assay: Binding affinity to c-Jun homodimer containing bipartite tetracysteine motif at 25 nM
Method in brief: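 Fluorescence titration: 25 nM FlAsH or ReAsH titrated with increasing synthetic peptide or protein domain in 100 mM Tris-HCl pH 7.8 with 3.5 mM TCEP, 1 mM EDT, 1 mM EDTA. Emission read at 530 ± 12.5 nm (FlAsH) or 630 ± 17.5 nm (ReAsH) after reaching equilibrium, tracked over time. Apparent Kd taken from intensity versus concentration. Points are means of ≥3 independent titrations ± s.d.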

Transcription factor Jun [4] = target: T1, Transcription factor Jun; assay: Binding affinity to wild-type c-Jun homodimer at by circular dichroism spectroscopy

T1 sequence (P05412 whole entry): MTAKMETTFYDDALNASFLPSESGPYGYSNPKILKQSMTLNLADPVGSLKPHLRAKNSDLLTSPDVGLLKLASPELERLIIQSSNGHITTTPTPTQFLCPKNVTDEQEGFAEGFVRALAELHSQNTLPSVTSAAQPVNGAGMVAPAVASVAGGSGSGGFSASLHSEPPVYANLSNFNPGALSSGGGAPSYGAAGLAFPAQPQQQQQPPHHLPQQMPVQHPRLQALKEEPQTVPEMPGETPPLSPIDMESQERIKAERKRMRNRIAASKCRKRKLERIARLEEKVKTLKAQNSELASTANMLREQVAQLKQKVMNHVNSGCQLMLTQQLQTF

Activity (Transcription factor Jun [1]): inactive | Activity (Transcription factor Jun [2]): Active | Activity (Transcription factor Jun [3]): Active | Kd (Transcription factor Jun [4]): 10 µM
Compound: CC[C@H](C)[C@H](NC(=O)[C@H](CCCNC(=N)N)NC(=O)[C@H](Cc1c[nH]c2ccccc12)NC(C)=O)C(=O)N[C@@H](C)C(=O)N[C@@H](CCCNC(=N)N)C(=O)N[C@@H](CC(C)C)C(=O)N[C@@H](CCC(=O)O)C(=O)N[C@@H](CCC(=O)O)C(=O)N[C@@H](CCCCN)C(=O)N[C@H](C(=O)N[C@@H](CCCCN)C(=O)N[C@H](C(=O)N[C@@H](CC(C)C)C(=O)N[C@@H](CCCCN)C(=O)N[C@@H](C)C(=O)N[C@@H](CCC(N)=O)C(=O)N[C@@H](CC(N)=O)C(=O)N[C@@H](CO)C(=O)N[C@@H](CCC(=O)O)C(=O)N[C@@H](CC(C)C)C(=O)N[C@@H](C)C(=O)N[C@@H](CO)C(=O)N[C@H](C(=O)N[C@@H](C)C(=O)N[C@@H](CC(N)=O)C(=O)N[C@@H](CCSC)C(=O)N[C@@H](CC(C)C)C(=O)N[C@@H](CCCNC(=N)N)C(=O)N[C@@H](CCC(=O)O)C(=O)N[C@@H](CCC(N)=O)C(=O)N[C@H](C(=O)N[C@@H](C)C(=O)N[C@@H](CCC(N)=O)C(=O)N[C@@H](CC(C)C)C(=O)N[C@@H](CCCCN)C(=O)N[C@@H](CCC(N)=O)C(=O)N[C@@H](CCCCN)C(=O)N[C@H](C(=O)N[C@@H](CS)C(=O)N[C@@H](CS)C(N)=O)C(C)C)C(C)C)[C@@H](C)O)[C@@H](C)O)C(C)C (Ac-WRIARLEEKVKTLKAQNSELASTANMLREQVAQLKQKVCC-NH2)
